# Activity calls are given as the source filed them. The rule behind the calls is not given here.
# Tests used:
# Rattus norvegicus [1] = organism: Rattus norvegicus; conditions: Sprague-Dawley, 2000 ug/kg
# Rattus norvegicus [2] = organism: Rattus norvegicus; conditions: Sprague-Dawley, 2000 ug/kg; remark: listed apart in the source
# [3] = Inhibition of PDE4 in human whole blood PBMC assessed as reduction in LPS-induced TNFalpha production after 24 hrs by ELISA
# Method in brief: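 Heparinized whole blood from healthy donors was preincubated with LPS (1 μg/mL final) at 37 °C for 10 min. It was then added to compounds in DMSO and incubated 24 h at 37 °C with agitation, then centrifuged. Serum TNF-α was measured by sandwich ELISA with TMB read-out at 450 nm. Experiments were done 2−3 times and duplicates were averaged.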
# Rattus norvegicus [4] = test: (§1) Antiinflammatory activity in Sprague-Dawley rat LPS-induced neutrophilia model assessed as inhibition of LPS-induced increase in netrophils in bronchoalveolar lavage at 1000 ug/kg, it administered single dose as microspray dosed 1 hr prior to nebulized LPS challenge measured after 4 hrs by flow cytometric analysis; type: functional
# Method in brief: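 Compound was suspended in PBS with 0.2% Tween 80, homogenized, and lower doses were made by 1:10 dilution. Rats (male Sprague-Dawley, 230−280 g, fasted, isoflurane) received 0.2 mL intratracheally by microsprayer, about 1 cm above the carina. Nebulized LPS challenge (30 mL over 40 min) followed 1 h later. BAL neutrophils were counted by flow cytometry 4 h after challenge.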
# [5] = Thermodynamic solubility of the compound at 22 degC; type: physicochemical; conditions: read-out: Therm_solubility
# Mustela putorius furo [6] = test: Toxicity in it dosed ferret assessed as emesis administered as dry powder co-mixtured with lactose after 1 hr post dose; type: organism-based; conditions: in vivo, inhaled_or_intranasal
# Lung [7] = test: Drug level in Sprague-Dawley rat lung at 1000 ug/kg, it administered as dry powder measured over 24 hrs post dose; type: ADME, tissue-based; conditions: in vivo, inhaled_or_intranasal, 1 mg/kg
# Method in brief: (§2)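 Dry powder (5% w/w with lactose) was given intratracheally to rats. Compound was recovered from lung biopsies at times over a 24 h period and expressed as percentage of the total administered dose.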
# Lung [8] = test: Drug level in Sprague-Dawley rat lung at 1000 ug/kg, it administered as dry powder measured up to 18 hrs post dose; type: ADME, tissue-based; conditions: in vivo, inhaled_or_intranasal, 1 mg/kg
# Method in brief: as §2
# Rattus norvegicus [9] = test: Pro-inflammatory activity in Sprague-Dawley rat assessed as increase in neutrophils in bronchoalveolar lavage at 3000 ug/kg, it administered as single dose via dry powder insufflator after 18 hrs post dose by flow cytometric analysis relative to basal level; type: ADME; conditions: in vivo, inhaled_or_intranasal, 3 mg/kg
# Method in brief: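 Fasted male Sprague-Dawley rats (230−280 g) under isoflurane received 5 mg […] co-mixed with lactose, delivered intratracheally by DP-4 insufflator with 5 mL air. 18 h later, LPS (1:100 dilution of 10 mg/mL in PBS; 30 mL) was nebulized in chambers over 40 min. BAL was taken 4 h later and neutrophils were counted by flow cytometry. Lactose-only control.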
# [10] = molecular target: 3',5'-cyclic-AMP phosphodiesterase 4B (Homo sapiens, UniProt Q07343); test: Inhibition of recombinant human PDE4B1 using [3H]-cAMP as substrate […] measured after 60 mins by scintillation proximity assay
# Chain of 3',5'-cyclic-AMP phosphodiesterase 4B (Q07343 whole entry): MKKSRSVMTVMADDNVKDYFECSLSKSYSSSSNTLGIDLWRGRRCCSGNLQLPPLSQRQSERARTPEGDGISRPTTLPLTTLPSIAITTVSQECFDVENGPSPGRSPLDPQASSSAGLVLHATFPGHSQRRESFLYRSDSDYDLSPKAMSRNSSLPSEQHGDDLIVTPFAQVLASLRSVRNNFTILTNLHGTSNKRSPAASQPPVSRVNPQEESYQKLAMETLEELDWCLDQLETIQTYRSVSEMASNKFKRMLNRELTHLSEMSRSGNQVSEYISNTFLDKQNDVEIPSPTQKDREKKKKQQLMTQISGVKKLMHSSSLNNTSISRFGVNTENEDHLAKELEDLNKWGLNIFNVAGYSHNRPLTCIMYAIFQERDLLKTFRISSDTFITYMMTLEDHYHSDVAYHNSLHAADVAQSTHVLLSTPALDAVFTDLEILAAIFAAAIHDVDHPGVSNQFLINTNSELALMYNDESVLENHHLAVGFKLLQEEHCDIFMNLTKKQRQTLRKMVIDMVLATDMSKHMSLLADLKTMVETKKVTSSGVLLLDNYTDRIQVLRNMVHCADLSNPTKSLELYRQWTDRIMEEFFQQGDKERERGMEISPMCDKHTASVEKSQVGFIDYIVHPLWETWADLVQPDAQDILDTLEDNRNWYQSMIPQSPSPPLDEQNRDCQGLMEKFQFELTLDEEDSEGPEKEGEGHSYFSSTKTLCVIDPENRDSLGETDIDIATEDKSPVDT
# Method in brief: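 Compounds ranged from 10 μM to 10 pM. The reaction was started with PDE4 enzyme and run 60 min at room temperature with agitation (about 10−20% conversion), then stopped with SPA beads. [3H]-AMP was counted by scintillation.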
# [11] = Plasma concentration in Sprague-Dawley rat at 1000 ug/kg, it measured up to 1 hr post dose; type: ADME, cell-free; conditions: inhaled or intranasal, 1 mg/kg
# Lung [12] = test: Drug level in Sprague-Dawley rat lung at 1000 ug/kg, it administered as dry powder measured at 6 hrs post dose; type: ADME, tissue-based; conditions: in vivo, inhaled_or_intranasal, 1 mg/kg
# Method in brief: as §2
# Lung [13] = test: Drug level in Sprague-Dawley rat lung at 1000 ug/kg, it administered as dry powder measured up to 6 hrs post dose; type: ADME, tissue-based; conditions: in vivo, inhaled_or_intranasal, 1 mg/kg
# Method in brief: as §2
# [14] = AUC in Sprague-Dawley rat at 500 ug/kg, iv; type: ADME; conditions: in vivo, 0.5 mg/kg
# [15] = Apparent permeability of the compound by PAMPA assay; type: physicochemical
# [16] = Volume of distribution at steady state in Sprague-Dawley rat at 500 ug/kg, iv; type: ADME; conditions: in vivo, 0.5 mg/kg, read-out: Vdss
# Mustela putorius furo [17] = test: Toxicity in ferret assessed as emesis at 30 ug/kg, it administered as dry powder co-mixtured with lactose after 1 hr post dose; conditions: in vivo, inhaled_or_intranasal, 0.03 mg/kg
# [18] = Cmax in Sprague-Dawley rat at 500 ug/kg, iv; type: ADME; set-up: dose 500 ug/kg, route intravenous; conditions: in vivo, 0.5 mg/kg
# [19] = Clearance in Sprague-Dawley rat at 500 ug/kg, iv; type: ADME; conditions: in vivo, 0.5 mg/kg
# Rattus norvegicus [20] = test: as §1, with “at 100 to 3000” for “at 1000”, “administered as” for “administered”, “dose via dry powder insufflator” for “dose as microspray”, “1 to 18 hrs” for “1 hr”; type: functional
# Method in brief: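 Male Sprague-Dawley rats (230−280 g, fasted) were anaesthetized with isoflurane. Micronized compound co-mixed with lactose (5 mg of mix) was insufflated intratracheally through a cannula with 5 mL air. One or 18 h later, LPS solution (30 mL) was nebulized into a chamber over 40 min. After 4 h, BAL was done with 2 × 2 mL PBS and neutrophils were counted by flow cytometry. Controls were lactose alone and fluticasone (10% in lactose).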
# [21] = Thermodynamic solubility of the compound at 37 degC
# [22] = Half life in Sprague-Dawley rat at 500 ug/kg, iv; type: ADME; conditions: in vivo, 0.5 mg/kg
# Rattus norvegicus [23] = test: Pro-inflammatory activity in Sprague-Dawley rat assessed as increase in neutrophils in bronchoalveolar lavage at 1000 ug/kg, it administered as single dose via dry powder insufflator after 18 hrs post dose by flow cytometric analysis relative to basal level; type: ADME; conditions: in vivo, inhaled_or_intranasal, 1 mg/kg
Compound,IC50 [3] [nM],IC50 [10] [nM],further results
O=C(Nc1c(Cl)cncc1Cl)c1ccc(OC(F)F)c(OCC2CC2)c1 [ROFLUMILAST],4,–,inhibition (Rattus norvegicus [1]): inactive; inhibition (Rattus norvegicus [2]): Active; inhibition in vivo at 1 mg/kg (Rattus norvegicus [4]): 80%; solubility thermodynamic [5]: 0.52 µg/mL
O=C(NC1CC1)c1cccc(-c2cccc(-c3cc(Nc4cccc5ncccc45)c4c(n3)CCNC4=O)c2)c1,0.12,0.17,Activity (Mustela putorius furo [6]): Dose-dependent effect; Drug uptake (Lung [7]): 15%; Drug uptake (Lung [8]): 18%; fold change (FC) (Rattus norvegicus [9]): 1.3; concentration at 1 h [11]: < 0.005 µg/mL; Drug uptake (Lung [12]): 20%; Drug uptake (Lung [13]): 36%; AUC [14]: 0.108 µg·h/mL; Papp [15]: 1.5 nm/s; Vd [16]: 3.9 L/kg; Activity (Mustela putorius furo [17]): Non-Toxic; Cmax [18]: 0.118 µg/mL; clearance [19]: 4.74 L/h/kg; inhibition in vivo at 1 mg/kg (Rattus norvegicus [4]): 58%; Imax (Rattus norvegicus [20]): 35%; solubility thermodynamic [21]: 4 µg/mL; half-life [22]: 54 min; fold change (FC) (Rattus norvegicus [23]): 0.7
O=C1NCCc2nc(-c3ccccc3)cc(Nc3cccc4ccccc34)c21,–,11,–
O=C1NCCc2nc(-c3ccccc3)cc(Nc3ccc4ncccc4c3)c21,4.8,2.3,–
O=C1NCCc2nc(-c3ccccc3)cc(Nc3ccc(CCO)cc3)c21,–,12,–
O=C1NCCc2nc(-c3ccccc3)cc(Nc3cccc4cnccc34)c21,–,14,–
Cc1ccncc1Nc1cc(-c2ccccc2)nc2c1C(=O)NCC2,–,42,–
COc1cccc(Nc2cc(-c3ccccc3)nc3c2C(=O)NC(C)C3)c1 (stereo unspecified),270,120,–
COc1cccc(Nc2cc(-c3cccc(-c4ccc(C(=O)O)cc4)c3)nc3c2C(=O)NCC3)c1,5.7,0.35,Papp [15]: 35 nm/s
O=C1NCCc2nc(-c3ccccc3)cc(Nc3n[nH]c4ncccc34)c21,3,5.6,–
O=C1NCCc2nc(-c3cccc(-c4cccc(O)c4)c3)cc(Nc3cccc4ncccc34)c21,0.5,0.89,–
COc1cccc(Nc2cc(-c3ccccc3)nc3c2C(=O)NCC3C)c1 (stereo unspecified),–,640,–
O=C1NCCc2nc(-c3ccccc3)cc(Nc3ccc(C[C@@H](O)CO)cc3)c21,0.49,8.7,–
COc1cccc(Nc2cc(-c3cccc(-c4cccc(C(=O)NC5CC5)c4)c3)nc3c2C(=O)NCC3)c1,0.43,2.1,–
COC(=O)c1ccc(O)c(-c2cccc(-c3cc(Nc4cccc(OC)c4)c4c(n3)CCNC4=O)c2)c1,4.2,5.6,–
COc1cc(Nc2cc(-c3ccccc3)nc3c2C(=O)NCC3)ccc1C(=O)O,9.9,2.3,–
O=C1NCCc2nc(-c3ccccc3)cc(Nc3cccc(CO)c3)c21,–,24,–
O=C(O)c1ccc(-c2cccc(-c3cc(Nc4cccc5ncccc45)c4c(n3)CCNC4=O)c2)cc1,0.52,0.11,–
CCOC(=O)c1ccc(-c2cccc(-c3cc(Nc4cccc(OC)c4)c4c(n3)CCNC4=O)c2)cc1,1.2,7.2,–
COc1cc(Nc2cc(-c3ccccc3)nc3c2C(=O)NCC3)cc(OC)c1,–,27,–
CCOC(=O)c1ccc(-c2cccc(-c3cc(Nc4cccc5ncccc45)c4c(n3)CCNC4=O)c2)cc1,0.66,1.2,–
CNC(=O)c1cnc(-c2ccccc2)cc1Nc1cccc2ncccc12,–,5800,–
COc1cccc(Nc2cc(-c3cccc(OC)c3)nc3c2C(=O)NCC3)c1,–,8.4,–
O=C1NCCc2nc(-c3ccc(F)c(F)c3)cc(Nc3cccc4ncccc34)c21,1.5,0.75,–
COc1cccc(Nc2cc(-c3cccc(-c4cc(C(=O)O)ccc4O)c3)nc3c2C(=O)NCC3)c1,140,9.6,–
NC(=O)c1cnc(-c2ccccc2)cc1Nc1cccc2ncccc12,–,35,–
O=C(NC1CC1)c1cccc(-c2cccc(-c3cc(Nc4cccc5c4ccc[n+]5[O-])c4c(n3)CCNC4=O)c2)c1,0.075,0.045,–

# — ChEMBL document CHEMBL4033796, “4-Amino-7,8-dihydro-1,6-naphthyridin-5(6 H)-ones as Inhaled Phosphodiesterase Type 4 (PDE4) Inhibitors: Structural Biology and Structure-Activity Relationships” (J Med Chem, 2018)
